Data as given in paper PMC3263504 (Cell Death and Differentiation, 2011).
No end group written: not given here. *: point of attachment. Biotin = O=C1N[C@H]2[C@H](CS[C@H]2CCCCC(=O)*)N1

Tests used:
[1] = test system: GST-Dom3; assay: GST pull-down of full-length 3xFLAG-Bcl-2 proteins from COS-1 lysates; format: binding, mouse; details: lysates of transfected COS-1 cells, result in words
Procedure, shortened: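 Lysates (200 μg) of COS-1 cells transiently transfected with 3xFLAG-Bcl-2, K/D mutant or empty vector, incubated with purified GST-Dom3 (IP3R1 a.a. 923–1581, E. coli BL21(DE3)-expressed, PBS-dialyzed). Beads washed four times in 150 mM NaCl buffer without BSA, eluted in LDS 3 min at 95°C. Anti-FLAG western blot; bands quantified, normalized to GST binding; at least five independent experiments.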

[2] = test system: C6 glioma cells; assay: PAC-1-induced apoptosis in C6 glioma cells; format: cell-based, rat; details: PAC-1 150 μM, 6 h
Procedure, shortened: (§1)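 C6 glioma monolayers in situ electroporated (100 V peak-to-peak, 500 µm electrode gap, low-conductivity sorbitol buffer) with 100 μM DTR and 20 μM peptide. Trigger applied in medium for 6 h: STS 2 μM or PAC-1 150 µM. Apoptosis stained with FITC-VAD-FMK (10 μM, 40 min, 37°C), PFA-fixed, DAPI. Five images inside and five outside the electroporated area; AI inside relative to outside, then vs vehicle (100%).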

[3] = test system: GST; assay: SPR, parental GST; format: binding; details: GST up to 40 μM, result in words
Procedure, shortened: (§2)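 SPR at 25°C. Biotinylated BH4 peptides (200 ng, 58.2 pmol, >80% pure) immobilized on a streptavidin chip in PBS/0.005% P20, pH 7.0. Analyte was GST-Dom3 or parental GST in PBS, 30 μl/min, several concentrations in random order; response in RU. Scrambled-peptide reference cell subtracted. Regeneration with 25 mM NaOH/0.002% SDS. At least three independent chips.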

[4] = target: GST-Dom3 IP3R1 (Mus musculus, UniProt P11881); assay: SPR, GST-Dom3 of IP3R1 on immobilized biotinylated BH4 peptides; format: binding; details: association phase, corrected for scrambled peptide, result in words
Procedure, shortened: as §2

[5] = test system: IP3R; assay: Unidirectional 45Ca2+-flux assay in saponin-permeabilized MEF cells; format: cell-based, mouse; details: for effect of alanine mutation on the inhibitory action of BH4-Bcl-2 on IICR: 60 μM mutant peptide, result in words; for effect on IICR (dose-response): 3 μM IP3, result in words
Procedure, shortened: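 MEF cells at 30°C permeabilized 10 min with 20 µg/ml saponin (imidazole-KCl, pH 6.8, 1 mM ATP, 1 mM EGTA). Stores loaded 45 min with 150 nM free 45Ca2+, 5 mM ATP, 10 mM NaN3. Efflux medium contained 1 mM EGTA and 4 μM thapsigargin, changed every 2 min. Peptides (alanine mutants 60 μM) added 4 min before IP3 (3 μM, 2 min, after 10 min efflux). Residual Ca2+ released with 2% SDS; read-out fractional loss (%/2 min).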

[6] = test system: C6 glioma cells; assay: Staurosporine-induced apoptosis in C6 glioma cells; format: cell-based, rat; details: 6 h, result in words
Procedure, shortened: as §1

[7] = target: GST-Dom3 (a.a. 923–1581 of IP3R1) (mouse, UniProt P11881 923-1581); assay: SPR
[8] = target: GST-Dom3 IP3R3 (a.a. 910–1427) (rat, UniProt Q63269 910-1427); assay: SPR
[9] = target: GST-Dom3 IP3R2 (a.a. 913–1562) (mouse, UniProt Q9Z329 913-1562); assay: SPR
GST-Dom3 IP3R2 (a.a. 913–1562), sequence (Q9Z329 913-1562): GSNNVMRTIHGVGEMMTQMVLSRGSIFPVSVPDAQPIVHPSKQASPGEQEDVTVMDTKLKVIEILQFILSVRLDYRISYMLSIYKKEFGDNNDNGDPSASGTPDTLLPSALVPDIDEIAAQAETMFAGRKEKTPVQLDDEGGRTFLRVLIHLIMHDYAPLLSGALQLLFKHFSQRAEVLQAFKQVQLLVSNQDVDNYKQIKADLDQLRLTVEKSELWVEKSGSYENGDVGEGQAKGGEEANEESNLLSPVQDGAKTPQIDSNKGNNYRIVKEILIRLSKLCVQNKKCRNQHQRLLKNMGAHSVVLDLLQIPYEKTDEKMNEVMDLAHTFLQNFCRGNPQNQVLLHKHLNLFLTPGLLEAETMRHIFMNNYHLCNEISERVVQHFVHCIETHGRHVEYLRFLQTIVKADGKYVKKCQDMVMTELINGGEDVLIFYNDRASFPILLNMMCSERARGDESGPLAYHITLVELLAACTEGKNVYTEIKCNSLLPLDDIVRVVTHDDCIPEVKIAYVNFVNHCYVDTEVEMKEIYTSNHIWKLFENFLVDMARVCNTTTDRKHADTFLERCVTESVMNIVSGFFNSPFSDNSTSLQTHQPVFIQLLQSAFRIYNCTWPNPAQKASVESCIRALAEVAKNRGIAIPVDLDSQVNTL

GST-Dom3 IP3R1, sequence (P11881 923-1581): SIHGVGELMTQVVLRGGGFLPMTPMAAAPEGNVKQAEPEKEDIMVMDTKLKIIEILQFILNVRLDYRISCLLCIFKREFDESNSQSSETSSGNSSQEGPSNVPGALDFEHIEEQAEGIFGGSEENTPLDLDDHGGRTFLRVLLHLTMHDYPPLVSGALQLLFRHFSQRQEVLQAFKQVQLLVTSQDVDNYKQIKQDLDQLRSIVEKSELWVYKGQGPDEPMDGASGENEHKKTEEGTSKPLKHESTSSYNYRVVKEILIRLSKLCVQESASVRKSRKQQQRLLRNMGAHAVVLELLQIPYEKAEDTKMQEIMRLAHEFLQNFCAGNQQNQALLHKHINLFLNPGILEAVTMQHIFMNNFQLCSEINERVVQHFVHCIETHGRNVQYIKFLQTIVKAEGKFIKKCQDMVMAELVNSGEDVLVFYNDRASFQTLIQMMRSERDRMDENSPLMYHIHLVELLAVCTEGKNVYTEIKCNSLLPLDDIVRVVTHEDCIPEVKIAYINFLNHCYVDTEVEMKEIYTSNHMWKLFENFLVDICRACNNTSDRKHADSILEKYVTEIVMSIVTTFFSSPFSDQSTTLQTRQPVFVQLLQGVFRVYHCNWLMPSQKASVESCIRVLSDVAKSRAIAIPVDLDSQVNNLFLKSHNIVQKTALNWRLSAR
GST-Dom3 (a.a. 923–1581 of IP3R1), sequence (P11881 923-1581): as above
GST-Dom3 IP3R3 (a.a. 910–1427), sequence (Q63269 910-1427): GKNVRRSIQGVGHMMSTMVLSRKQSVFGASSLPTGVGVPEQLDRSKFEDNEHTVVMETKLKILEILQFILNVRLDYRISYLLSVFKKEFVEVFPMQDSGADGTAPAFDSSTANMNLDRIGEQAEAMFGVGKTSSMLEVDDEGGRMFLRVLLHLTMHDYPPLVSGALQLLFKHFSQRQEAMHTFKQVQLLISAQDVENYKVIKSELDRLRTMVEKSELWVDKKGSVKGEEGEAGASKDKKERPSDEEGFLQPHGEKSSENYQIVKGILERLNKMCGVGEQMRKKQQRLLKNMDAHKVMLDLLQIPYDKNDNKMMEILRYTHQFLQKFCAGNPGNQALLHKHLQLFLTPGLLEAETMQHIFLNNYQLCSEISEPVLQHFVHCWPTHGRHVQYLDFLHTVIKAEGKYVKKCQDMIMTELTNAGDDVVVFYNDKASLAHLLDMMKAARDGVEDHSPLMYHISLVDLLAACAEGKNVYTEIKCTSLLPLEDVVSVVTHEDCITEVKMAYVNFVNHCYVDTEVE

Molecule: 3xFLAG-Bcl-2 K/D: full-length 3xFLAG-Bcl-2 with Lys17 mutated into Asp, expressed in COS-1 cells
- binding to GST-Dom3 compared with wild-type 3xFLAG-Bcl-2 [1]: severely compromised

Molecule: C=CCc1cccc(/C=N/NC(=O)CN2CCN(Cc3ccccc3)CC2)c1O [PAC-1]
- apoptosis, share of the cell population [2]: ~15%

Molecule: Biotin-MSQSNRELVVDFLSYKLSQKGYSW [biotin-BH4-Bcl-Xl]
- binding of GST (control) [3]: bound to neither

Molecule: Biotin-MSQSNRELVVKFLSYKLSQKGYSW [biotin-BH4-Bcl-Xl D/K]
- specific binding of GST-Dom3 (resonance units) [4]: able to bind GST-Dom3

Molecule: Biotin-RTGYANAEIVMKYIAEKLSAAGKEW [biotin-BH4-Bcl-2BIND, reference compound]
- specific binding of GST-Dom3 (resonance units) [4]: did not specifically bind

Molecule: H20A (RTGYDNREIVMKYIAYKLSQRGYEW)
- effect of alanine mutation on the inhibitory action of BH4-Bcl-2 on IICR [5]: largest effect on the inhibitory action

Molecule: K17A (RTGYDNREIVMAYIHYKLSQRGYEW)
- effect of alanine mutation on the inhibitory action of BH4-Bcl-2 on IICR [5]: largest effect on the inhibitory action

Molecule: NVYTEIKCNSLLPLDDIVRV [IDP]
- effect of IDP on BH4-Bcl-2-mediated protection against STS ([6]; IDP co-loaded with BH4-Bcl-2, STS 2 μM): completely suppressed
- effect of IDP on the protection by BH4-Bcl-Xl against STS ([6]; IDP co-loaded with BH4-Bcl-Xl, STS 2 μM): independent of IDP

Molecule: R26A (RTGYDNREIVMKYIHYKLSQAGYEW)
- effect of alanine mutation on the inhibitory action of BH4-Bcl-2 on IICR [5]: largest effect on the inhibitory action

Molecule: RTGYANAEIVMKYIAEKLSAAGKEW [BH4-Bcl-2BIND, reference compound]
- effect on IICR (dose-response) [5]: did not inhibit IICR

Molecule: RTGYDNREIVMKYIHYKLSQRGYEW [BH4-Bcl-2 K/D]
- effect on IICR (dose-response) [5]: largely ineffective

Molecule: WYEKQRSLHGIMYYVIEDRNTKGYR [BH4-Bcl-2SCR, reference compound]
- effect on IICR (dose-response) [5]: did not inhibit IICR

Molecule: Y21A (RTGYDNREIVMKYIHAKLSQRGYEW)
- effect of alanine mutation on the inhibitory action of BH4-Bcl-2 on IICR [5]: largest effect on the inhibitory action

B1: Biotin-BH4-Bcl-Xl D/K (peptide)
peptide: Biotin-MSQSNRELVVKFLSYKLSQKGYSW
- binding result [7]: binds

B2: Biotin-BH4-Bcl-2 (peptide)
peptide: Biotin-RTGYDNREIVMKYIHYKLSQRGYEW
- binding result [8]: binds
- binding result [9]: binds
